The results in this text go back to ChEMBL document CHEMBL1132342, “Novel hypotensive agents from Verbesina caracasana. 6. Synthesis and pharmacology of caracasandiamide” (1999).

Experiment [1] concerns Rattus norvegicus. As to the kind of experiment: Change in heart rate after iv administration of 12 uM/kg in anesthetized rats. It counts as functional.
Experiment [2] deals with Rattus norvegicus. As to the kind of experiment: Maximum rate of rise of the left ventricular isovolumetric pressure was measured after iv administration of 12 uM/kg in anesthetized rats. It counts as functional, Heart left ventricle.
In experiment [3] the test system is Rattus norvegicus. As to the kind of experiment: Change in systolic blood pressure after iv administration of 12 uM/kg in anesthetized rats. It counts as functional, Artery. The method, boiled down:
(§1)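 Doses were 4.12 µM/kg (two agents), guanethidine 25, clonidine 0.108, hexamethonium 12, reserpine 8, papaverine 5 and histamine […]. Peak changes in systolic BP or HR were recorded.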

In experiment [4] the test system is Rattus norvegicus. As to the kind of experiment: Change in diastolic blood pressure after iv administration of 12 uM/kg in anesthetized rats. The experiment is classed as functional, Artery.
The subject of experiment [5] is Rattus norvegicus. As to the kind of experiment: Change in diastolic blood pressure after iv administration of 5 uM/kg in anesthetized rats. It counts as functional, Artery.
Experiment [6] relates to Rattus norvegicus. As to the kind of experiment: Change in systolic blood pressure after iv administration of 5 uM/kg in anesthetized rats. It counts as functional, Artery.
Experiment [7] has as its system Rattus norvegicus. Put plainly: Maximum rate of rise of the left ventricular isovolumetric pressure was measured after iv administration of 5 uM/kg in anesthetized rats; ratio given for dP/dt. It counts as functional, Heart left ventricle.
The test system of experiment [8] is Rattus norvegicus. As to the kind of experiment: Change in heart rate after iv administration of 5 uM/kg in anesthetized rats. The experiment is classed as functional. The method, boiled down: as §1
Experiment [9] concerns Rattus norvegicus. Put plainly: Change in diastolic blood pressure after iv administration of 25 uM/kg in anesthetized rats. It counts as functional, Artery.
The test system of experiment [10] is Rattus norvegicus. As to the kind of experiment: Maximum rate of rise of the left ventricular isovolumetric pressure was measured after iv administration of 25 uM/kg in anesthetized rats; ratio given for dP/dt. It counts as functional, Heart left ventricle.
Experiment [11] relates to Rattus norvegicus. As to the kind of experiment: Change in heart rate after iv administration of 25 uM/kg in anesthetized rats. The experiment is classed as functional.
In experiment [12] the test system is Rattus norvegicus. As to the kind of experiment: Change in systolic blood pressure after iv administration of 25 uM/kg in anesthetized rats. The experiment is classed as functional, Artery. The method, boiled down:
as §1

For experiment [13], the system named is Rattus norvegicus. Put plainly: Change in systolic blood pressure after iv administration of 0.625 ug/kg in anesthetized rats.
The test system of experiment [14] is Rattus norvegicus. Put plainly: Maximum rate of rise of the left ventricular isovolumetric pressure was measured after iv administration of 0.625 mg/kg in anesthetized rats. It counts as functional, Heart left ventricle.
Experiment [15] deals with Rattus norvegicus. As to the kind of experiment: Change in heart rate after iv administration of 0.625 ug/kg in anesthetized rats.
Experiment [16] concerns Rattus norvegicus. As to the kind of experiment: Change in diastolic blood pressure after iv administration of 0.625 mg/kg in anesthetized rats. The experiment is classed as functional, Artery.
In experiment [17] the test system is Rattus norvegicus. As to the kind of experiment: Change in systolic blood pressure after iv administration of 8 uM/kg in anesthetized rats. The experiment is classed as functional, Artery.
Experiment [18] deals with Rattus norvegicus. As to the kind of experiment: Maximum rate of rise of the left ventricular isovolumetric pressure was measured after iv administration of 8 uM/kg in anesthetized rats; ratio given for dP/dt. The experiment is classed as functional, Heart left ventricle.
The subject of experiment [19] is Rattus norvegicus. Put plainly: Change in heart rate after iv administration of 8 uM/kg in anesthetized rats. The experiment is classed as functional. Summed up: as §1
In experiment [20] the test system is Rattus norvegicus. As to the kind of experiment: Change in diastolic blood pressure after iv administration of 8 uM/kg in anesthetized rats. The experiment is classed as functional, Artery.
In experiment [21] the test system is Rattus norvegicus. As to the kind of experiment: Change in systolic blood pressure after iv administration of 1 mg/kg in anesthetized rats. The experiment is classed as functional, Artery.
The test system of experiment [22] is Rattus norvegicus. Put plainly: Maximum rate of rise of the left ventricular isovolumetric pressure was measured after iv administration of 1 mg/kg in anesthetized rats. It counts as functional, Heart left ventricle.
Experiment [23] deals with Rattus norvegicus. As to the kind of experiment: Change in diastolic blood pressure after iv administration of 1 mg/kg in anesthetized rats. The experiment is classed as functional, Artery.
Experiment [24] relates to Rattus norvegicus. Put plainly: Change in heart rate after iv administration of 1 mg/kg in anesthetized rats. The experiment is classed as functional.
Experiment [25] deals with Rattus norvegicus. As to the kind of experiment: Change in systolic blood pressure after iv administration of 2.5 mg/kg in anesthetized rats. The experiment is classed as functional, Artery.
The test system of experiment [26] is Rattus norvegicus. Put plainly: Change in diastolic blood pressure after iv administration of 2.5 ug/kg in anesthetized rats.
Experiment [27] relates to Rattus norvegicus. Put plainly: Change in heart rate after iv administration of 2.5 ug/kg in anesthetized rats.
In experiment [28] the test system is Rattus norvegicus. Put plainly: Maximum rate of rise of the left ventricular isovolumetric pressure was measured after iv administration of 2.5 mg/kg in anesthetized rats; ratio given for dP/dt. It counts as functional, Heart left ventricle.

SMILES strings stand for the structures.

`C[N+](C)(C)CCCCCC[N+](C)(C)C.[Cl-].[Cl-]` [HEXAMETHONIUM CHLORIDE] registered a Heart rate in [1] of -46 beats min-1. In addition, the dP/dt in experiment [2] is listed as -4421 mmHg s-1. The BP in [3] is -48 mmHg; in experiment [4], -40 mmHg.
In the case of `COc1ccc(Cc2nccc3cc(OC)c(OC)cc23)cc1OC` [PAPAVERINE], the figures for the BP in experiment [5] and in experiment [6] were -15 mmHg and -20 mmHg, respectively. In addition, the dP/dt in [7] is -1204 mmHg s-1. In experiment [8], the Heart rate is -18 beats min-1.
Turning to `N=C(N)NCCN1CCCCCCC1` [GUANETHIDINE], the BP in experiment [9] is on record as -22 mmHg; in experiment [12], -29 mmHg. Also, in experiment [10], the dP/dt is -1090 mmHg s-1. The compound further yielded a Heart rate in experiment [11] of -24 beats min-1.
Consider `CC(C)NCC(O)c1ccc(O)c(O)c1` (configuration not stated) [ISOPROTERENOL], for which the BP in [13] is listed as -20 mmHg; in experiment [16], -31 mmHg. In experiment [14], this compound had a dP/dt of 9844 mmHg s-1. This compound returned a Heart rate in experiment [15] of 46 beats min-1.
With `COC(=O)[C@H]1[C@H]2C[C@@H]3c4[nH]c5cc(OC)ccc5c4CCN3C[C@H]2C[C@@H](OC(=O)c2cc(OC)c(OC)c(OC)c2)[C@@H]1OC` [RESERPINE], the figures for the BP in experiment [17] and in experiment [20] were -35 mmHg and -29 mmHg, respectively. The dP/dt in experiment [18] was -1438 mmHg s-1. The compound further came in with a Heart rate in experiment [19] of -51 beats min-1.
In the case of `NC[C@H](O)c1ccc(O)c(O)c1` [NOREPINEPHRINE], the BP in [21] was found to be 43 mmHg; in experiment [23] it was 25 mmHg. This compound had a dP/dt in experiment [22] of 5564 mmHg s-1. Besides, in experiment [24], the Heart rate was found to be 28 beats min-1.
As for `CNC[C@H](O)c1ccc(O)c(O)c1` [EPINEPHRINE], the values for the BP in [21] and in [23] were 25 mmHg and 16 mmHg, respectively. In experiment [22], this compound had a dP/dt of 8416 mmHg s-1. The Heart rate in experiment [24] came to 41 beats min-1.
Take `CC(=O)OCC[N+](C)(C)C` [ACETYLCHOLINE]: the figures for the BP in experiment [25] and in experiment [26] were -25 mmHg and -31 mmHg, respectively. Also, the Heart rate in [27] was -27 beats min-1. For the same compound, the dP/dt in experiment [28] is listed as -4451 mmHg s-1.
